Assay [1] addresses T1, Steryl-sulfatase (Homo sapiens, UniProt P08842).
T1 sequence (P08842 whole entry): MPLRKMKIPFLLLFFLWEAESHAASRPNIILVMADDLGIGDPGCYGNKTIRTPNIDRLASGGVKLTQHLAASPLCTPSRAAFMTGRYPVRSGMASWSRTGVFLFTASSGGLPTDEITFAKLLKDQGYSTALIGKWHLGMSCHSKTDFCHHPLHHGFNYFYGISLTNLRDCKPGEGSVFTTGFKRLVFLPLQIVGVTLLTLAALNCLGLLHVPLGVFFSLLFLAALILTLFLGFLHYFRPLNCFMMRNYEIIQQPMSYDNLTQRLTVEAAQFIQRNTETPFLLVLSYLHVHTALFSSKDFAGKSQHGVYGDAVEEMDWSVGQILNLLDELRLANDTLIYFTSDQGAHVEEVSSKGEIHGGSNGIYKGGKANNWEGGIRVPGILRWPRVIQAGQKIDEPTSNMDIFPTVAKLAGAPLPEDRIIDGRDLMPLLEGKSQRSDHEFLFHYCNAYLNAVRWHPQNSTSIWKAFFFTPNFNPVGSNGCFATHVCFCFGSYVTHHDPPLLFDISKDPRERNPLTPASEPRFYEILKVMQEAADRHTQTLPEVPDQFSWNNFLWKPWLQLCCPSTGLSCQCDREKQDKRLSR
Description: Inhibitory activity against human steroid sulfatase over-expressed in CHO cells. The format is functional, cell-based. In outline:
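Live CHO cells stably expressing human STS, 30 000/well, adhered overnight in phenol red-free RPMI 1640 with 10% FCS. Cells were treated with graded inhibitor for 24 h. Medium was then replaced with the same concentrations plus 0.5 mM 4-MUS for 4 h at 37 °C. Supernatant was stopped at pH 10.4 and read at ex 355/em 460 nm. Signal was normalized to sulforhodamine B protein. Triplicates; IC50 is 50% inhibition.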

In assay [2] the target is T1, Steryl-sulfatase. Put plainly: Inhibitory activity against human steroid sulfatase. In outline: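 Highly purified human STS from stably transfected recombinant CHO cells (purity >95%). Substrate 0.5 mM 4-methylumbelliferyl sulfate, pH 7.5, 37 °C. 4-Methylumbelliferone formed was read by fluorescence after alkalization. Inhibitors were added at graded concentrations from ethanol stocks (final ethanol ≤2%). Ki came from turnover at several substrate and inhibitor levels, using a Hanes plot and a Km/Vmax vs I replot.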

By IC50 is commonly meant the concentration needed to halve the response being measured. A low value points to inhibition by little substance. What is called Ki is the dissociation constant of the complex between target and ligand, obtained from inhibition or displacement. A higher Ki goes with weaker binding. For `O=Cc1ccc2oc(C34CC5CC(CC(C5)C3)C4)cc(=O)c2c1`, at Steryl-sulfatase [1], the IC50 was above 30 µM. The compound also registered a Ki at Steryl-sulfatase [2] above 20 µM.

Turning to `NS(=O)(=O)Oc1ccc2oc(C34CC5CC(CC(C5)C3)C4)cc(=O)c2c1`, the IC50 against Steryl-sulfatase [1] turned out to be 0.026 µM. The compound further had a Ki at Steryl-sulfatase [2] of 0.19 µM.

In turn, `N#Cc1ccc2sc(C34CC5CC(CC(C5)C3)C4)cc(=O)c2c1` returned an IC50 at Steryl-sulfatase [1] above 30 µM. The Ki at Steryl-sulfatase [2] is above 50 µM. For `O=C(O)Cc1ccc2oc(C34CC5CC(CC(C5)C3)C4)cc(=O)c2c1`, the IC50 on Steryl-sulfatase [1] was above 30 µM. Further, the Ki at Steryl-sulfatase [2] is above 50 µM. The like results for `O=C(O)c1ccc2oc(C34CC5CC(CC(C5)C3)C4)cc(=O)c2c1` were, in that order, 9.4 µM and 0.5 µM. Taken in the same sequence, the figures for `O=C(CO)c1ccc2oc(C34CC5CC(CC(C5)C3)C4)cc(=O)c2c1` were above 30 µM and 3.2 µM.

On to `O=C(O)c1ccc2sc(C34CC5CC(CC(C5)C3)C4)cc(=O)c2c1`, for which, on Steryl-sulfatase [1], it took 0.18 µM to reach half-maximal inhibition (IC50). For the same compound, at Steryl-sulfatase [2], the Ki was 0.53 µM.

At Steryl-sulfatase [1], `NS(=O)(=O)Oc1ccc2sc(C34CC5CC(CC(C5)C3)C4)cc(=O)c2c1` yielded an IC50 of 0.024 µM. This compound also had a Ki at Steryl-sulfatase [2] of 0.21 µM. In the case of `NC(=O)c1ccc2oc(C34CC5CC(CC(C5)C3)C4)cc(=O)c2c1`, the IC50 against Steryl-sulfatase [1] is above 30 µM. Moreover, the Ki on Steryl-sulfatase [2] was above 50 µM.

On Steryl-sulfatase [1], `C[C@]12CC[C@@H]3c4ccc(OS(N)(=O)=O)cc4CC[C@H]3[C@@H]1CCC2=O` [EMATE] registered an IC50 of 0.02 µM. That is a double-digit nanomolar value. In the case of `COC(=O)c1ccc2oc(C34CC5CC(CC(C5)C3)C4)cc(=O)c2c1`, the IC50 at Steryl-sulfatase [1] is above 30 µM. The same compound came in with a Ki on Steryl-sulfatase [2] above 50 µM. On to `O=C(O)C(=O)c1ccc2oc(C34CC5CC(CC(C5)C3)C4)cc(=O)c2c1`, for which 12.3 µM corresponded to half-maximal inhibition against Steryl-sulfatase [1] (IC50). At Steryl-sulfatase [2], this compound registered a Ki of 2.2 µM. Turning to `O=c1cc(C23CC4CC(CC(C4)C2)C3)oc2ccc(CO)cc12`, at Steryl-sulfatase [1], the IC50 was around 30 µM. Moreover, the Ki on Steryl-sulfatase [2] is 32 µM.

The values are drawn from ChEMBL document CHEMBL1137208, “2-(1-adamantyl)-4-(thio)chromenone-6-carboxylic acids: potent reversible inhibitors of human steroid sulfatase” (J Med Chem, 2004).
